Measurements: article PMC3731570 (Cell Research, 2013)

What was measured:
[1] = test system: Arabidopsis seeds (Col-0 and pyr1;pyl1;pyl4); assay: Seed germination assay; assay type: in vivo, Arabidopsis thaliana; settings: 1 μM
Procedure, shortened: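 Col-0 and pyr1;pyl1;pyl4 seeds were stratified 4 days, then sown on half-strength MS (1% sucrose) containing 1 µM test compound or (+)-ABA; DMSO control. Plates were kept at 22 °C under long day, 15 seeds per plate and 4 plates per chemical. Germination was defined as expanded green cotyledons and counted 4 days after triple-mutant germination; mean ± SD.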

[2] = Stability measurement under UV light; assay type: physicochemical; settings: water exposed to UV light (8 W)
Procedure, shortened: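 Test compound and ABA, each 100 µM in pure water, were exposed in aliquots to an 8 W UV lamp in a safety hood. Aliquots were withdrawn at set time points for LC-MS. Amounts were quantified from peak areas, and half-life was calculated from peak disappearance.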

[3] = test system: ABA-induced stress-related genes; assay: Quantitative RT-PCR of ABA-induced genes in seedlings; assay type: in vivo, Arabidopsis thaliana; settings: 50 μM, 6 h
[4] = test system: Col-0 plants rosette leaves; assay: Water loss; assay type: in vivo, Arabidopsis thaliana; settings: one-month-old Col-0 plants, 50 μM spray, compared with DMSO
Procedure, shortened: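 Well-watered 4-week-old Col-0 plants on soil (8-h light/16-h dark) were sprayed with 50 µM test compound plus 0.02% Tween-20; DMSO control. Plants were returned to the chamber for 3 h. Equal-sized rosette leaves were then detached and weighed in air every 5 min for the first hour and every 10 min for the second. Loss is expressed as % of initial fresh weight; n = 4, standard error.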

[5] = test system: Arabidopsis seedlings transcriptome; assay: RNA-seq transcriptome profiling of seedlings; assay type: in vivo, Arabidopsis thaliana; settings: 50 μM, FDR < 0.05
Procedure, shortened: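 Ten-day-old Col-0 seedlings on half-strength MS were exposed for 6 h to 50 µM test compound or (+)-ABA, or 0.05% DMSO. Duplicate biological replicates were sequenced on Illumina HiSeq2000 (10 M reads/sample, mean length >49 bp). Fold-change versus DMSO was log2-transformed; Spearman correlations were computed between samples. Differential genes were called by SAM analysis.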

[6] = test system: HAB1 PP2C with PYR/PYL receptors; assay: HAB1 phosphatase activity assay; assay type: biochemical, Arabidopsis thaliana; settings: 10 μM; PYR1 and PYL1-10
[7] = test system: reconstructed ABA signaling pathway (PYR1+HAB1+SnRK2.6+ABF2), RD29b-luciferase reporter; assay: Protoplast transactivation assay; assay type: cell-based, Arabidopsis thaliana; settings: snrk2.2/2.3/2.6 protoplasts transfected with PYR1, HAB1, SnRK2.6, ABF2; 5 μM AM1
Procedure, shortened: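 Protoplasts came from 4-week-old pRD29b-LUC plants (snrk2.2/2.3/2.6 background) grown on soil pellets under 8-h light/16-h dark. They were transfected with PYR1, HAB1, SnRK2.6 and ABF2, or the same set without PYR1. Cells were treated with 5 µM test compound; DMSO control. RD29b-driven luciferase was measured.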

half-life at 100 μM [2]: 24 min | activation of RD29b-luciferase reporter [7]: efficiently activate
Compound: CC1=CC(=O)CC(C)(C)[C@@]1(O)/C=C/C(C)=C\C(=O)O [ABA, Abscisic acid]
inhibition of seed germination ([1]; pyr1/pyl1/pyl4 triple mutant): completely abolished | inhibition of seed germination ([1]; wild-type Col-0 seeds): inhibit germination | activation of six ABA-inducible genes ([3]; pyr1/pyl1/pyl4 triple mutant plants): much reduced, but remained inducible | activation of six ABA-inducible genes ([3]; wild-type plants): dramatically activated | water loss of rosette leaves [4]: decreased | number of genes induced (up- or down-regulated) vs DMSO [5]: 4 529 genes | receptor-mediated inhibition of HAB1 PP2C activity [6]: inhibited by all receptor subtypes tested
